“And” between values parts separate entries of the source, which are not always exact repeats. Equal entries are not always repeated.
Columns and labels:
[1] = molecular target: T1, D(4) dopamine receptor (Homo sapiens) (UniProt P21917); test: In vitro efficacy tested on human Dopamine receptor D4.4 were co-expressed with GRqo5 in HEK293 cells using FLIPR assay (Efficacy relative to 10 uM dopamine); type: cell-based
T1 sequence (whole entry): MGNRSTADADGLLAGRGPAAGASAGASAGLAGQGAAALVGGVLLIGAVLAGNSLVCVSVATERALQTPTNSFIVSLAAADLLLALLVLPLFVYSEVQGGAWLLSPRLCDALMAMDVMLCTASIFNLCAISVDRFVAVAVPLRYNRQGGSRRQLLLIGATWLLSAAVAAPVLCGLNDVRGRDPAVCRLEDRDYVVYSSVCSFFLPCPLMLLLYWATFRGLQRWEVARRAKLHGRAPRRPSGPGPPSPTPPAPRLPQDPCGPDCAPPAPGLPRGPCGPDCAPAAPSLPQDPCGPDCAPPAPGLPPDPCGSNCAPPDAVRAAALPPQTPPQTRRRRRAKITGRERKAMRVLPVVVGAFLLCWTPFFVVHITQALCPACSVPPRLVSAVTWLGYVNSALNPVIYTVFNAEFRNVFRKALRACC
Method in brief: (§1)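 HEK293 cells coexpressing human D4.4 receptor and Gαqo5, plated at 20 000 cells/well and grown 2 days. Loaded 1 h at 23 °C with 4 µM Fluo-4 plus 0.04% Pluronic F-127 in DPBS, washed four times. Compound added, fluorescence read over 3 min.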

[2] = tested on: Rattus norvegicus; test: In vivo maximal penile erection in rats 60 min after subcutaneous administration; type: functional
Method in brief: (§2)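 Conscious male Wistar rats, adapted 60 min to a dim red-lit room, tested between 9:00 a.m. and 3:00 p.m. Dosed subcutaneously, then caged singly and observed directly for 60 min. Percent incidence is the share of animals with one or more erections; 8–30 animals per group. Maximally effective dose is the dose giving peak incidence, with significance versus control.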

[3] = molecular target: T2, D(4) dopamine receptor (Homo sapiens, UniProt P21917); test: In vitro EC50 tested on HEK293 cells co-transfected with human Dopamine receptor D4.4 using FLIPR assay; type: cell-based; method in brief: as §1
T2 sequence (P21917 whole entry): T1 sequence (whole entry)

[4] = tested on: Rattus norvegicus; test: In vivo maximal effective dose tested in rats for erection 60 min after subcutaneous administration; type: functional; method in brief: as §2
[5] = Binding affinity tested against D4.2 receptor in Chinese hamster ovary cell line (CHO cells) using [3H]spiperone as a radioligand; type: cell-based, Cricetulus griseus
[6] = molecular target: T3, D(2) dopamine receptor (Homo sapiens, UniProt P14416); test: In vitro effective concentration tested on HEK293 cells co-transfected with human Dopamine receptor D2 using FLIPR assay; Not an agonist up to 10 uM; type: functional, cell-based
[7] = molecular target: T4, D(4) dopamine receptor (Rattus norvegicus, UniProt P30729); test: In vitro effective concentration tested on HEK293 cells co-transfected with rat Dopamine receptor D4 using FLIPR assay; type: cell-based
T4 sequence (P30729 whole entry): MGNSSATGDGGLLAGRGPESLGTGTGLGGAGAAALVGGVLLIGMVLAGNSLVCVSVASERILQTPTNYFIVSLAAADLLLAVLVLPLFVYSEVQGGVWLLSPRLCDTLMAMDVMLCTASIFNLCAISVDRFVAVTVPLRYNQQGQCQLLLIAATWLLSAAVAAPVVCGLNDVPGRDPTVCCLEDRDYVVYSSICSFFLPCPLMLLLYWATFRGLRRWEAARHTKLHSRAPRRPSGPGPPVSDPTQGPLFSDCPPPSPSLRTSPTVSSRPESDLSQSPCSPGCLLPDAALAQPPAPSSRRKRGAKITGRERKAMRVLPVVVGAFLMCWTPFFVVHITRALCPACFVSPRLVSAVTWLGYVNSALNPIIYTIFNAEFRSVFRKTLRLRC

[8] = molecular target: T5, 5-hydroxytryptamine receptor 1A (Homo sapiens, UniProt P08908); test: Binding affinity towards human 5-hydroxytryptamine 1A receptor
T5 sequence (P08908 whole entry): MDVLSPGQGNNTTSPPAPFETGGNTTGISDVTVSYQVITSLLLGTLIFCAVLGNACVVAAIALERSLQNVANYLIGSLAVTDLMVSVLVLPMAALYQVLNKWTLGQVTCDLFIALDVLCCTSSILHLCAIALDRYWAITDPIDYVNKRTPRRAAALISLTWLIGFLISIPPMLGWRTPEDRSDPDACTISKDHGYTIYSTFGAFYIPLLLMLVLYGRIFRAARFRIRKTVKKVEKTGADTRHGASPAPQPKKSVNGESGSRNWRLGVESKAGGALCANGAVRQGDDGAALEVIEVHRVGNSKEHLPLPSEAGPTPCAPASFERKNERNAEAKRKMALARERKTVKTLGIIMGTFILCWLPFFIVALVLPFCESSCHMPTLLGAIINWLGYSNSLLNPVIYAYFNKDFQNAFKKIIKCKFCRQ

[9] = molecular target: D(2) dopamine receptor (Rattus norvegicus) (UniProt P61169); test: In vitro efficacy tested on rat Dopamine receptor D2 were co-expressed with GRqo5 in HEK293 cells using FLIPR assay (Efficacy relative to 10 uM dopamine); type: cell-based
[10] = molecular target: Kappa-type opioid receptor (Homo sapiens, UniProt P41145); test: Binding affinity towards human Opioid receptor kappa 1
[11] = molecular target: D(3) dopamine receptor (Homo sapiens, UniProt P35462); test: Binding affinity towards human Dopamine receptor D3
[12] = molecular target: T3, D(2) dopamine receptor; test: Binding affinity towards human Dopamine receptor D2
[13] = molecular target: T6, Adrenergic receptor alpha-2 (Homo sapiens, UniProt P08913+P18825+P18089); test: Binding affinity towards human alpha-2 adrenergic receptor; type: protein assay
T6 sequence (P08913 whole entry): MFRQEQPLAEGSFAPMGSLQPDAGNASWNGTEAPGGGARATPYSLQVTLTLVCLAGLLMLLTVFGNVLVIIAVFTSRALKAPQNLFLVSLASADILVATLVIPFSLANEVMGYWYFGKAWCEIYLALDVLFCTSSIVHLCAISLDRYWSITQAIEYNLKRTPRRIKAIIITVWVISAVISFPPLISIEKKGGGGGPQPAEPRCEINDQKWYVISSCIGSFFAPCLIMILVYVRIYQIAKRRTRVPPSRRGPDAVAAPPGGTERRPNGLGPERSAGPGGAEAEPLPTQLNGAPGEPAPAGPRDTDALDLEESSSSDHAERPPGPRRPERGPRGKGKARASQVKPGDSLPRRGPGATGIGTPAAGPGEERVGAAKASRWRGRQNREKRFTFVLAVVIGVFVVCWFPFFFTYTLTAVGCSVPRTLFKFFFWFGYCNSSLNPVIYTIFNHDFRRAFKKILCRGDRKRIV
T6 sequence (P18825 whole entry): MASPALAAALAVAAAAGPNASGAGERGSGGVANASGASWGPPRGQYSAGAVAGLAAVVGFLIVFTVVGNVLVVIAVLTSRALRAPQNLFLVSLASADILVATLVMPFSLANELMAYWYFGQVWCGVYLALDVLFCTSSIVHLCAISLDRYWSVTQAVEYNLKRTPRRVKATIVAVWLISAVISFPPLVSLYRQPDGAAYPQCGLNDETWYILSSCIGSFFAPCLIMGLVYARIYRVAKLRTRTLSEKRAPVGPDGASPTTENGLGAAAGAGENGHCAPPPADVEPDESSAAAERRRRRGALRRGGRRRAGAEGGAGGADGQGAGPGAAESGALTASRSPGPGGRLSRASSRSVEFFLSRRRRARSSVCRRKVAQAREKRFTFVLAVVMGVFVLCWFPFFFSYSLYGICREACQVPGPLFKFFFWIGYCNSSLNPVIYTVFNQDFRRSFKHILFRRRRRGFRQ
T6 sequence (P18089 whole entry): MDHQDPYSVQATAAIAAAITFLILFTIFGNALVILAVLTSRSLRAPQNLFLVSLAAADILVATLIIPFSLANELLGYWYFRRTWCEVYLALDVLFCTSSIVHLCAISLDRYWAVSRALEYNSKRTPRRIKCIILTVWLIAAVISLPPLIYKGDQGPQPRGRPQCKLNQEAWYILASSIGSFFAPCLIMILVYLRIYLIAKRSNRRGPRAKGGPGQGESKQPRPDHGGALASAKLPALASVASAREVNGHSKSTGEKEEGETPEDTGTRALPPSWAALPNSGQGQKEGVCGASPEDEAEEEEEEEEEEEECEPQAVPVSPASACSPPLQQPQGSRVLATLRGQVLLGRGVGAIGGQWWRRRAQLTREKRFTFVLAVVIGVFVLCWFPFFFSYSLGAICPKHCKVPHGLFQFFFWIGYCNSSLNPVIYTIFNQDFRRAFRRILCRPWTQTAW

[14] = molecular target: T2, D(4) dopamine receptor; test: Binding affinity towards human D4.4 receptor
Method in brief: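 Membranes from HEK-293 cells transfected with human D4.4 receptor, stored at -80 °C. Filtration through glass microfiber filters, three cold Tris washes, scintillation counting; Ki derived.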

[15] = molecular target: T7, D(2) dopamine receptor (Rattus norvegicus, UniProt P61169); test: In vitro effective concentration tested on HEK293 cells co-transfected with rat Dopamine receptor D2 using FLIPR assay; type: cell-based
[16] = molecular target: T3, D(2) dopamine receptor; test: In vitro binding affinity tested on human Dopamine receptor D2 using [3H]spiperon as a radioligand
[17] = molecular target: T7, D(2) dopamine receptor; test: In vitro effective concentration tested on HEK293 cells co-transfected with rat Dopamine receptor D2 using FLIPR assay; Not an agonist up to 10 uM; type: functional, cell-based
[18] = molecular target: T3, D(2) dopamine receptor; test: In vitro binding affinity tested on human Dopamine receptor D2 (long) using [3H]spiperon as a radioligand
[19] = molecular target: T3, D(2) dopamine receptor; test: In vitro binding affinity tested on human Dopamine receptor D2 (short) using [3H]spiperone as a radioligand
[20] = molecular target: T5, 5-hydroxytryptamine receptor 1A; test: In vitro binding affinity tested on human 5-hydroxytryptamine 1A receptor
[21] = molecular target: T4, D(4) dopamine receptor; test: In vitro effective concentration tested on HEK293 cells co-transfected with rat Dopamine receptor D4 using FLIPR assay; Not an agonist up to 10 uM; type: functional, cell-based
Method in brief: (§3)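 HEK cells co-transfected with the target receptor plus Gαqo5. […] Compounds were tested up to 10 µM. Untransfected cells served as a control.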

[22] = molecular target: T2, D(4) dopamine receptor; test: In vitro effective concentration tested on HEK293 cells co-transfected with human Dopamine receptor D4 using FLIPR assay; Not an agonist up to 10 uM; type: functional, cell-based
Method in brief: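 Human D4.4 receptor co-expressed with Gαqo5 in HEK293 cells, plated at 20 000 cells/well and grown 2 days. Loaded with 4 µM Fluo-4 and 0.04% Pluronic F-127 in DPBS with glucose and pyruvate for 1 h at 23 °C, then washed. Compound added and fluorescence read over 3 min on FLIPR. […] EC50 is the concentration giving half-maximal response.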

[23] = molecular target: T3, D(2) dopamine receptor; test: In vitro efficacy tested on human Dopamine receptor D2 were co-expressed with GRqo5 in HEK293 cells using FLIPR assay (Efficacy relative to 10 uM dopamine); type: functional, cell-based
[24] = molecular target: D(2) dopamine receptor (Rattus norvegicus) (UniProt P61169); test: In vitro efficacy tested on ferret Dopamine receptor D2 were co-expressed with GRqo5 in HEK293 cells using FLIPR assay (Efficacy relative to 10 uM dopamine); type: functional, cell-based; method in brief: as §3
[25] = molecular target: D(2) dopamine receptor (Rattus norvegicus) (UniProt P61169); test: In vitro efficacy tested on rat Dopamine receptor D2 were coexpressed with GRqo5 in HEK293 cells using FLIPR assay (Efficacy relative to 10 uM dopamine); type: functional, cell-based; method in brief: as §3

T3 sequence (P14416 whole entry): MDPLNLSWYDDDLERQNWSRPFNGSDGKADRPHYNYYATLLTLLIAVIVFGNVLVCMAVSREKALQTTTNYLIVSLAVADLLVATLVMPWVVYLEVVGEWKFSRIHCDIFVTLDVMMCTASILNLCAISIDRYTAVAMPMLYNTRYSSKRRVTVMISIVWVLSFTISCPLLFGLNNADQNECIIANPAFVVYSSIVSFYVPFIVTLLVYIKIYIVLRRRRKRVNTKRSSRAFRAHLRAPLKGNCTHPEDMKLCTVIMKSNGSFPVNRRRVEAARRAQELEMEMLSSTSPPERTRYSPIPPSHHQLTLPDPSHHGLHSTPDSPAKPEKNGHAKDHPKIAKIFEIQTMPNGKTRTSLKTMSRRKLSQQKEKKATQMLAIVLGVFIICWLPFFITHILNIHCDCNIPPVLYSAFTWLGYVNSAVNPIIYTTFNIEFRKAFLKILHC
Chain of D(2) dopamine receptor (Rattus norvegicus) (P61169 whole entry): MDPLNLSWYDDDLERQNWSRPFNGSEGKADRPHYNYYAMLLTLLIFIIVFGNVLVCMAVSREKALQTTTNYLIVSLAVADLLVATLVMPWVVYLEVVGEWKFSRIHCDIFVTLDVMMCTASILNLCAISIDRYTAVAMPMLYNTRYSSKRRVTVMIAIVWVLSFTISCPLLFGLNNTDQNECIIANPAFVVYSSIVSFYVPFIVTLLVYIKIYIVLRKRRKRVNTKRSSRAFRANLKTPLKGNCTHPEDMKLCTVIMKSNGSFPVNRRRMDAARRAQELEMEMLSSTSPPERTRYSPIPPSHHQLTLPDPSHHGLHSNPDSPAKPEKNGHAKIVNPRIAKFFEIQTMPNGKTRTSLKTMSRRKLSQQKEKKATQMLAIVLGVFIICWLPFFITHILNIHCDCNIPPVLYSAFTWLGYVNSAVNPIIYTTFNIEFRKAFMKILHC
T7 sequence (P61169 whole entry): as above
Chain of D(3) dopamine receptor (P35462 whole entry): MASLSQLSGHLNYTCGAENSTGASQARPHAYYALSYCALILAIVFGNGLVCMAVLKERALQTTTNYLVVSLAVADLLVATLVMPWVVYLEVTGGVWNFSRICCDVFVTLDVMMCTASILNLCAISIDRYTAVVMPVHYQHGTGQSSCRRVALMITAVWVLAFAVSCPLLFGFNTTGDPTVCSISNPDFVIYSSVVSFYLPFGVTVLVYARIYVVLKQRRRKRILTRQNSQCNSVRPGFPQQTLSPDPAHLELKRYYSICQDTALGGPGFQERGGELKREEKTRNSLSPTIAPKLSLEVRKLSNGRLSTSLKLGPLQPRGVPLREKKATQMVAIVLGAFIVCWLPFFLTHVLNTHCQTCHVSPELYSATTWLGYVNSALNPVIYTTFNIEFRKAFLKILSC
Chain of Kappa-type opioid receptor (P41145 whole entry): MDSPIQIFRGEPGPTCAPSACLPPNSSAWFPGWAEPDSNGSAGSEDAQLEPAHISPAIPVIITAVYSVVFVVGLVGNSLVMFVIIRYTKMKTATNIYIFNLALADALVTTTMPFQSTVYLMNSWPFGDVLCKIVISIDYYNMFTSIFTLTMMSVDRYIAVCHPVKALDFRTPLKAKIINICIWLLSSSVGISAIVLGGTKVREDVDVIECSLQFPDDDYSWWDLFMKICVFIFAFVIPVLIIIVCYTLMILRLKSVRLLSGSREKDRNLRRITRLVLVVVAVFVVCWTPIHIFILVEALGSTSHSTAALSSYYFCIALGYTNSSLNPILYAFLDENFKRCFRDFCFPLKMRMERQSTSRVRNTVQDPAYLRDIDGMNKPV

c1ccc(N2CCN(Cc3nc4ccccc4[nH]3)CC2)cc1 showed an Efficacy [1] of 33%, an Activity [2] of 75% and an EC50 [3] of 0.0306 µM. It also gave an Effective dose [4] of 0.03 µM/kg and a Ki [5] of 0.033 µM.
With Fc1ccc2[nH]c(CN3CCN(c4ccccn4)CC3)cc2c1 the EC50 [6] was “Not Active”, the EC50 [7] was 0.036 µM and the Ki [8] was 0.2 µM. The Efficacy [9] was 89%, the Ki [10] was 0.3 µM and the Ki [11] was 0.56 µM. It also gave a Ki [12] of 0.12 µM, an Activity [2] of 83% and an Effective dose [4] of 1 µM/kg. It also gave a Ki [13] of 0.4 µM, a Ki [14] of 0.0036 µM and an EC50 [15] of 0.055 µM.
For c1ccc(N2CCN(Cc3nc4ccccc4[nH]3)CC2)nc1 [ABT-724], the Ki [16] was 0.16 µM, the EC50 [6] was “Not Active” and the Efficacy [1] was 61%. For the same compound, the EC50 [7] was 0.0143 µM, the Activity [2] was 77% and the Effective dose [4] was 0.03 µM/kg. The EC50 [17] was “Not Active”, the Ki [18] was 15 µM and the Ki [19] was 51 µM. For the same compound, the Ki [20] was > 10 µM and 2780 µM.
For CN[C@@H]1Cc2cccc3[nH]c(=O)n(c23)C1 [SUMANIROLE], the EC50 [21] was “Not Active”, the EC50 [22] was “Not Active” and the Efficacy [23] was 93%. It also gave an Efficacy [24] of 90% and an Efficacy [25] of 103%.

Reference: ChEMBL document CHEMBL1148372 (J Med Chem, 2004)
